Bioassay records deposited in PubChem by several laboratories.
The entries come from a sample that favours hits as a whole.
Mac1 fbg inh – inhibitors of human CD11b/CD18 binding to fibrinogen. P05107+P11215. K562 CD11b/CD18 adhesion to fibrinogen, ATPlite luminescence; Mn2+ added to activate the integrin. inhibition, % at 10 µM. 0.54% of 93,000 active. AID 1497;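 active = primary inhibition of 50% or more at 10 µM, then 40% or more on retest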
Target sequence (P05107 whole entry, looked up, other chains not shown): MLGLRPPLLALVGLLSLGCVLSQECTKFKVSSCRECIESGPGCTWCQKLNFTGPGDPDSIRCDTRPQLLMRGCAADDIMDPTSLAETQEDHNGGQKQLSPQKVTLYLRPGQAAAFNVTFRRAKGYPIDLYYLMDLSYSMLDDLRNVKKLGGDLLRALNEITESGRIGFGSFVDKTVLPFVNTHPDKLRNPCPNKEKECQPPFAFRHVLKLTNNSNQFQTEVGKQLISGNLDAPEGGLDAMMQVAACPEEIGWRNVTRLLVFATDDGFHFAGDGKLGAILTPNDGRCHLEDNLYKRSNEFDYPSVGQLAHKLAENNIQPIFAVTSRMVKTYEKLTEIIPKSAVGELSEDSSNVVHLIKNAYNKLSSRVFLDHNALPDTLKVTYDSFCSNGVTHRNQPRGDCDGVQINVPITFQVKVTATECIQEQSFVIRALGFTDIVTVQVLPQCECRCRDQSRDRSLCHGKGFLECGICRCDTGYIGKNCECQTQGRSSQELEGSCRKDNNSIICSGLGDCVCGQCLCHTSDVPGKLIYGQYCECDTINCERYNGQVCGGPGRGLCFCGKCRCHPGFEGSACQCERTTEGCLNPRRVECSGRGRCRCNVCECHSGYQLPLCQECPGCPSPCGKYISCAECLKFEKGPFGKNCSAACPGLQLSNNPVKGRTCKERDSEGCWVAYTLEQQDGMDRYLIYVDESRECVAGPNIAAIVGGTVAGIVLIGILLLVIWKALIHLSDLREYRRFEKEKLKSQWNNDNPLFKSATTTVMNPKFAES
Mac1 fbg enh – increases human CD11b/CD18 adhesion to fibrinogen. P05107+P11215. K562 CD11b/CD18 adhesion to fibrinogen, ATPlite luminescence. 0.07% of 93,000 active. AID 1499. activation, % at 10 µM;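 active = 10 µM primary screen giving 50% or more activity, confirmed by 40% or more on retest at that dose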
tolC growth inh – blocks growth of E. coli BW25113 tolC mutant; OD615; growth inhibition, % at 10 µM (by protocol); 2.2% of 65,000 active;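 active = growth inhibition at or above a cutoff equal to the mean over every tested compound plus 3 SD, cut at about 60% in these data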;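 also: growth measured after 20 h incubation at 37 °C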
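Assay system: tolC-deleted E. coli BW25113. Medium: kanamycin-containing LB broth (50 µg/mL). Dosing: 10 µM final, single dose. Timing: bacterial growth with compound for 20 h at 37 °C. Detection: A615 absorbance measurement. Read-out basis: growth inhibition in percent.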
E coli WT exp – blocks growth of wild type E. coli BW25113 | growth inhibition, % at 100 µM | OD600 absorbance | 0.15% of 98,000 active | AID 710;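 active = growth inhibition above about 50% at one test dose, limit read from the data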;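 also: growth measured after 20 h incubation at 37 °C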
Numbers without * were called inactive; x = no result given.

SMILES | Mac1 fbg inh | Mac1 fbg enh | tolC growth inh | E coli WT exp
CCCOc1ccccc1NC(=O)c1c(-c2ccccc2)noc1C | -18.4 | 1.9 | 72.3* | 5.0
Cn1c(=O)n(Cc2ccc(Cl)cc2)c2ccccc21 | 4.6 | -0.3 | x | 13.0
CCn1cc(C(=O)NCc2cccnc2)c(=O)c2cc(F)c(N3CCN(C(=O)c4ccco4)CC3)cc21 | 4.0 | -2.0 | x | 97.0*
COc1ccc(CCNC(=O)C(=O)NCc2ccc(C)cc2)cc1OC | -26.2 | 7.1 | x | -1.0
Cc1ccc2[nH]c(=O)c(CN(Cc3nnnn3Cc3ccccc3)C3CCCC3)cc2c1 | -8.8 | -2.0 | 74.5* | -4.0
CCc1nnc(NC(=O)c2c(O)c3cccc4c3n(c2=O)CC4)s1 | 3.9 | 9.1 | 19.9 | x
O=C(CC(=O)N1CCN(c2ccccn2)CC1)Nc1ccc2nc3n(c(=O)c2c1)CCCCC3 | -0.4 | 6.3 | -18.4 | -2.0
Cc1cc(=O)oc2c(C(=O)/C=C/c3ccccc3)c(O)ccc12 | -0.9 | 23.5 | x | -3.0
Cc1nc2nc(-c3ccccc3)[nH]n2c(=O)c1Cc1ccccc1 | -4.0 | -1.8 | 29.3 | -8.0
CCOC(=O)C1=Nc2ccccc2C1=[N+]=[N-] | -32.6 | 15.1 | 8.2 | 100.0*
N#CC1=C(N)NC(SCC(=O)Nc2ccc(Br)cc2)=C(C#N)C12CCCCC2 | 82.6* | -8.7 | x | 1.0
COc1cc(CN(C)Cc2ccccc2)cc(OC)c1O | 87.0* | -9.9 | x | -3.0
Cc1ccc(O)c(-c2cc(-c3ccccc3C)[nH]n2)c1 | -1.8 | 8.0 | 100.0* | 14.0
COc1ccc(S(=O)(=O)N(C)CC(=O)Nc2ccc(C(F)(F)F)cc2)cc1Cl | -27.5 | -0.3 | x | -21.0
Cn1c(=O)n(Cc2ccccc2)c(=O)c2c1nc1n2CCCN1Cc1ccccc1 | 4.5 | -2.0 | 62.2* | 9.0
CN(C)S(=O)(=O)N(CC(=O)N(Cc1ccccc1)Cc1ccccc1)c1ccccc1 | -2.1 | 5.9 | x | -4.0
Cc1cc(C)c(NC(=O)COc2ccccc2C(=O)Nc2ccc3c(c2)oc2ccccc23)c(C)c1 | -23.7 | 17.0 | x | -13.0
CN(C)/C=C(/C#N)C(=O)c1cccc(Oc2ccc(C(C)(C)C)cc2)c1 | 82.4* | -7.5 | x | -6.0
O=C(O)CC(C(=O)O)N1C(=O)/C(=C/c2ccc(-c3nc4ccccc4s3)o2)SC1=S (stereo unspecified) | -11.7 | 2.1 | x | 3.0
COc1ccc(CCN(C)Cc2ccc(OC)c(OCc3ccccc3)c2)cc1OC | -1.6 | -2.6 | x | 8.0
c1ccc2nc3c(nc2c1)c1ccccc1n3CCN1CCOCC1 | -33.6 | 5.3 | 43.7 | 5.0
COc1cc(/C=C(/C#N)c2nc3ccccc3[nH]2)ccc1OCC(=O)Nc1ccccc1C | -3.0 | 204.0* | x | -25.0
O=C(C(Cc1ccccc1)NS(=O)(=O)c1cccc2cccnc12)N1CCc2ccccc21 (stereo unspecified) | -8.3 | 6.0 | x | -7.0
CN(C)S(=O)(=O)N(Cc1ccc(Br)cc1)c1ccccc1 | x | x | 88.2* | 8.0
CCc1c(C#N)c(SCCC(=O)Nc2ccc(OC)cc2)nc2c1C(=O)CC(C)(C)C2 | 10.7 | 0.0 | x | -12.0
SMILES | Mac1 fbg inh | Mac1 fbg enh | tolC growth inh | E coli WT exp
C=CCn1c(NS(=O)(=O)c2ccccc2)c(S(=O)(=O)c2ccc(C)cc2)c2nc3ccccc3nc21 | 95.7* | -9.8 | x | x
CCc1c(C#N)c(SCc2c(C)noc2C)nc2c1C(=O)CC(C)(C)C2 | x | x | 62.7* | x
Cc1nc2c(ccc3nc(NC(=O)c4ccc5c(c4)OCCO5)sc32)s1 | 67.2* | 6.0 | 1.8 | -9.0
CCOC(=O)c1cccc(C(=O)OCC)n1 | x | x | -20.2 | 7.0
CCn1cc(C(=O)NCc2cccc(F)c2)c(=O)c2cc(F)c(N3CCN(C(=O)c4ccco4)CC3)cc21 | 15.1 | -2.1 | x | 91.0*
C=C(C)COc1ccc(-c2nc(N)ncc2-c2ccc(OC)cc2)c(O)c1 | x | x | 85.6* | -29.0
CCn1c(=O)n(CC(=O)Nc2cc(OC)c(OC)c(OC)c2)c(=O)c2ccccc21 | -10.0 | -1.2 | x | -5.0
COc1ccccc1Cc1noc(-c2cc(Cl)ccc2OC)n1 | -25.7 | 4.4 | 19.1 | -7.0
COc1ccc(NS(=O)(=O)c2ccc3oc(SC4CCOC4=O)nc3c2)cc1 (stereo unspecified) | 16.3 | -4.2 | x | 0.0
Oc1ccccc1-c1cc(-c2ccccc2Cl)[nH]n1 | 6.5 | -0.3 | 100.0* | 4.0
OCCN1CCN(c2ncnc3c2sc2nc(N4CCOCC4)c4c(c23)CCC4)CC1 | 1.4 | -3.5 | 34.0 | 4.0
COc1ccc(CN(Cc2cc3cc4c(cc3[nH]c2=O)OCO4)C(=O)NC2CCCCC2)cc1 | -10.0 | 0.0 | 72.0* | -14.0
Cc1cc(C(=O)NCC(=O)OCC(=O)N(C(C)C)C(C)C)ccc1[N+](=O)[O-] | 3.1 | -4.0 | x | x
Cc1cc(C)nc(NS(=O)(=O)c2ccc(NC(=O)c3ccc(S(=O)(=O)N4CCOCC4)cc3)cc2)n1 | x | x | x | -8.0
Cc1ccc(-c2nnc(N3CCN(c4ccccn4)CC3)c3ccccc23)cc1 | 24.9 | -1.3 | 100.0* | -4.0
CCCCC(=O)NC1(C(F)(F)F)C(=O)N(CC(C)C)C2=C1C(=O)CC(C)(C)C2 (stereo unspecified) | 4.2 | 1.5 | x | 4.0
O=C(Cn1cc(SCc2cccc(Cl)c2)c2ccccc21)N1CCOCC1 | 6.2 | -4.5 | x | x
C=CCN1C(=O)C(Cc2ccc(OCC)cc2)S/C1=N\N=C\c1cccs1 (stereo unspecified) | -19.8 | -0.8 | x | -31.0
Cc1cc(=O)oc2c1ccc1oc(/C(=N/O)c3ccccc3)c(C)c12 | x | x | 63.3* | 23.0
Cc1ccc(S(=O)(=O)N(CCCO)CC(O)CON=C2c3ccccc3-c3ccccc32)cc1 (stereo unspecified) | 27.3 | -0.6 | x | x
COc1ccccc1CNC(=O)c1c(N)n(CCCN2CCOCC2)c2nc3ccccc3nc12 | 5.4 | 2.7 | x | 9.0
C=CCn1c(SCC(=O)c2ccc(Br)cc2)nnc1C(CC(C)C)NC(=O)c1cccs1 (stereo unspecified) | 3.2 | 2.3 | x | -7.0
Cc1cccnc1Nc1nc(-c2ccccn2)cs1 | 6.2 | 1.8 | x | 20.0
Oc1ccccc1-c1cc(-c2cccc(F)c2)n[nH]1 | 2.1 | 0.1 | 100.0* | 24.0
CCOc1ccc(OCC)c(-c2c(=O)n(OCc3ccccc3Br)c3ccccc3[n+]2[O-])c1 | -2.7 | -1.7 | x | -10.0
SMILES | Mac1 fbg inh | Mac1 fbg enh | tolC growth inh | E coli WT exp
CCc1c(O)nc(SCC(=O)Nc2ccccc2)n(-c2ccccc2)c1=O | -4.0 | 2.6 | 6.1 | -6.0
COc1ccc(C(O)C(CN2CCOCC2)c2ccccc2)cc1F (stereo unspecified) | -2.2 | -2.7 | -10.6 | -2.0
S=c1[nH]c2cc(Cl)ccc2s1 | x | x | x | 53.0*
Cc1cc(=O)[nH]c(SCC(=O)C23CC4CC(CC(C4)C2)C3)c1C#N | x | x | 69.7* | -8.0
Cc1ccc(C(=O)N/C(=C\c2cn(-c3ccccc3)nc2-c2ccccc2)C(=O)N2CCOCC2)cc1 | x | x | x | -10.0
CC(C)COC(=O)NCCOC(=O)Nc1cccc(Cl)c1 | x | x | 89.0* | 25.0
Cc1ccc2c(c1)c(C)c(C)n2CC(O)Cn1nc(C)c(Br)c1C (stereo unspecified) | -26.1 | -1.6 | 81.7* | -8.0
C=CCn1c(SCc2nc3ccccc3c(=O)[nH]2)nc2ccccc2c1=O | 21.3 | -0.4 | x | -7.0
[N-]=[N+]=CC(=O)c1ccnc(C(=O)C=[N+]=[N-])c1 | -12.6 | 0.3 | 8.0 | 55.0*
c1ccc(N2CCN(c3c4c(nc5ncnn35)CCC4)CC2)cc1 | -11.8 | -2.3 | -8.8 | -6.0
CN1c2ccccc2C(O)=C(C(=S)Nc2ccc(F)c(Cl)c2)S1(=O)=O | 84.0* | -10.5 | x | 5.0
